Measurements: ChEMBL document CHEMBL4732104, “Discovery of bardoxolone derivatives as novel orally active necroptosis inhibitors” (Eur J Med Chem, 2021)
Activity calls are given as the source filed them. The rule behind the calls is not given here.

Columns and labels:
L929 = test: Anti-necroptotic activity in mouse L929 cells assessed as inhibition of TNFalpha/Z-VAD-fmk (TZ)-induced necroptosis by measuring increase in cell viability measured after 12 hrs by celltiter-glo luminescent cell viability assay; format: functional, cell-based
Outline: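 Mouse L929 fibroblasts pretreated with test agent, then mouse TNF-α (20 ng/mL) plus z-VAD-fmk (20 μM). Incubation stated as 4 h in table footnote and 12 h in figure legend. CellTiter-Glo viability. EC50 ± SD from at least three independent repeats.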

HT-29 [1] = test: Anti-necroptotic activity in human HT-29 cells assessed as inhibition of TNFalpha/SM-164/Z-VAD-fmk (TSZ)-induced necroptosis by measuring increase in cell viability measured after 12 hrs by celltiter-glo luminescent cell viability assay; format: functional, cell-based
Outline: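 HT-29 cells pretreated with test agent across a concentration range, then TNF-α (20 ng/mL), Smac mimetic (10 nM) and z-VAD-fmk (20 μM) for 12–16 h. CellTiter-Glo viability. EC50 ± SD from at least three independent experiments.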

HT-29 [2] = test: Anti-necroptotic activity in human HT-29 cells assessed as inhibition of TNFalpha/SM-164/Z-VAD-fmk (TSZ)-induced necroptosis by measuring increase in cell viability at 10 uM measured after 12 hrs in presence of RIPK3 inhibitor SZM630 by celltiter-glo luminescent cell viability assay; format: functional, cell-based
Outline: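 HT-29 cells exposed to test agent combined with a second necroptosis inhibitor, then stimulated with TSZ for 12 h to assess synergy. Viability read by CellTiter-Glo luminescence.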

HT-29 [3] = test: Protection against TNFalpha/cycloheximide (TC)-induced apoptosis in human HT-29 cells assessed as increase in cell viability at 0.25 to 5 uM measured after 24 hrs by celltiter-glo luminescent cell viability assay; format: functional, cell-based; conditions: dose 0.25-5 µM
Outline: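 HT-29 cells treated with agent across concentrations, then TNF-α and cycloheximide (TC) for 24 h. CellTiter-Glo luminescent viability, mean ± S.D. from three independent experiments.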

[4] = target: Heat shock protein HSP90 (Homo sapiens) (UniProt P07900+P08238); test: Inhibition of HSP90 in TNFalpha/SM-164/Z-VAD-fmk (TSZ)-induced human HT-29 cells assessed as reduction in RIPK3 expression at 10 uM preincubated for 30 mins followed by TSZ stimulation and measured after 2 to 6 hrs by Western blot analysis; format: cell-based; conditions: time 2-6.5 hrs
Outline: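 HT-29 cells pretreated 30 min with agent (10 μM), then TSZ for the indicated times. Lysed in RIPA with protease and phosphatase inhibitors, BCA quantified. 30 μg protein run on SDS-PAGE and blotted to PVDF. Blocked in 5% BSA, primary antibodies 1:1000 overnight at 4 °C, secondary 1:8000 for 1 h at room temperature.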

## CC1(C)CC[C@]2(C(=O)n3cnc(-c4cccnc4)c3)CC[C@]3(C)[C@H](C(=O)C=C4[C@@]5(C)C=C(C#N)C(=O)C(C)(C)[C@@H]5CC[C@]43C)[C@@H]2C1
L929
  inhibition: Dose-dependent effect
L929; L929, 12 h
  EC50: 0.86 µM
HT-29 [1]
  inhibition: Dose-dependent effect
HT-29 [1]; HT-29, 12 h
  EC50: 0.31 µM
HT-29 [2]
  inhibition: Active
HT-29 [3]
  Activity: Active
[4]
  inhibition: Active
